Source: PubChem (several laboratories)
In the library only some 4.9% were active in any assay of this set; here they are far more common.
STAT3 inh-1 – IL-6 driven STAT3 reporter inhibitors, primary screen, U3A cells, luciferase, luminescence, MLSCN library; inhibition, % at 5.5 µM; 190,000 compounds, 0.89% hits; IL-6 STAT3-luciferase reporter; host cell line lacks STAT1;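 active = inhibition above the mean inhibition across all screened compounds plus 3 SD, cut at about 44% in these data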
STAT3 activator – IL-6 driven STAT3 reporter potentiators, primary screen, U3A cells, luciferase, luminescence, MLSCN library | IL-6 STAT3-luciferase reporter; 100% = signal with IL-6 EC80 alone | activation (% of control), % at 5.6 µM | 190,000 compounds, 0.91% hits | AID 871, 2007;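 active = activation above the screen-wide mean of compound activation plus 3 SD, cut at about 130% in these data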
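Material: STAT1-lacking human U3A cells, STAT3 luciferase reporter | Benchmarks: IL-6-only wells as 100% reference | Probe or stimulus: IL-6 (33 ng/mL) | Timing: Compound 1 h, then IL-6 6 h at 37 °C | Detection: Luminescence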
STAT1 act – STAT1 signaling activators, primary screen, cell-based, HTS, luciferase reporter; NIH 3T3 STAT1-luciferase reporter, IFN-gamma, luminescence; 100% = IFN-gamma alone, no compound; activation (% of control), % at 5.5 µM; 200,000 compounds, 2.6% hits;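 active = activation above the screen-wide mean activation plus 3 SD, cut at about 130% in these data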
NF-kB neuron act – activators of NF-kB expression in neurons, primary screen, cell-based, HTS | human neuronal cells, NF-kB reporter expression; hits give high values | 190,000 compounds, 1.6% hits | fold change at 12.5 µM; in the data active = fold change above about 3.3
APP 5'UTR act – activators of APP 5'UTR luciferase reporter, primary screen, SH-SY5Y cells | SH-SY5Y APP 5'UTR luciferase reporter, luminescence; zero percent = DMSO vehicle wells | activation, % at 2 µM | 190,000 compounds, 1% hits;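 active = activation above a set limit, based on mean plus 3 SD of controls, cut at about 140% in these data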
STAT1 inh – STAT1 signaling inhibitors, primary screen, cell-based, HTS, luciferase reporter. 200,000 compounds, 0.35% hits. inhibition, % at 5.5 µM. NIH 3T3 STAT1-luciferase reporter, IFN-gamma, luminescence;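 active = inhibition above a set limit, the mean inhibition across all tested compounds plus 3 SD, cut at about 34% in these data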
STAT3 inh-2 – STAT3 reporter inhibitors, retest of hits, confirmation, U3A cells, luciferase, luminescence; shares compounds with STAT3 inh-1; IL-6 STAT3 luciferase reporter; cell line lacks STAT1; inhibition, % at 5.7 µM; 1,200 compounds, 45% hits;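 active = inhibition above the hit cutoff computed for the primary STAT3 screen, cut at about 44% in these data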
NFkB inh STAT3ct – NF-kB reporter inhibitors in human cells, confirmation, counter-screen for STAT3 inhibitor project, cell-based, HEK293T, luciferase, TNF-alpha stimulus. TNF-alpha induced. 1,200 compounds, 36% hits. AID 1308, 2008. shares compounds with STAT3 inh-1. inhibition, % at 5.7 µM;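 active = inhibition above the mean of solvent-only control wells plus 3 SD, cutoff set per campaign, cut at about 13% in these data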
STAT1 inh 2 – STAT1 reporter inhibitors, IFN-gamma induced, confirmation, counter-screen for STAT3 inhibitor project, cell-based, NIH 3T3, luciferase luminescence; shares compounds with STAT3 inh-1; NIH 3T3 STAT1-luciferase reporter; inhibition, % at 5.7 µM; 1,200 compounds, 27% hits;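 active = inhibition above the mean plus 3 SD of solvent-only control wells, limit set per screening run, cut at about 16% in these data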
Each line names hits and unclear results; the compound was inactive in the other large screens (follow-up assays come after a bar, where shown).

C/C(=N\NC(=O)c1ccncc1)c1cccs1	none
CN(C)C(=O)CN1CCN(Cc2cn(C)nc2-c2ccc3c(c2)OCCO3)CC1	none
Cc1ccc(Cn2ncc3c(N4CCN(c5ccc(C)cc5)CC4)ncnc32)cc1	STAT3 inh-1 69 | STAT3 inh-2 63 | NFkB inh STAT3ct 20 | STAT1 inh 2 inactive
C/C(=N/NC(=O)c1cc(C2CC2)[nH]n1)c1cccs1	STAT3 inh-1 76.3 | STAT3 inh-2 51.8 | NFkB inh STAT3ct 19.1 | STAT1 inh 2 inactive
C=CCSc1n[nH]c(-c2ccc(OCCCC)cc2)n1	none
Oc1ccc(/C=N/NC(=S)Nc2cccnc2)cc1O	none
NNc1ncnc2c1cnn2-c1ccccc1	none
Cc1nc2sccn2c1-c1csc(NCc2ccccc2)n1	STAT3 inh-1 66 | STAT3 inh-2 51 | NFkB inh STAT3ct inactive | STAT1 inh 2 inactive
c1ccc2c(c1)[nH]c1c(N3CCCC3)ncnc12	STAT3 inh-1 46 | STAT3 inh-2 inactive | NFkB inh STAT3ct 18 | STAT1 inh 2 23
CCC(C)NC(=S)Nc1ccc(C(=O)OC)cc1 (centres undefined)	STAT3 inh-1 55.1 (no result: NF-kB neuron act) | STAT3 inh-2 52.7 | NFkB inh STAT3ct inactive | STAT1 inh 2 inactive
N#Cc1ccc(OCC(O)CS(=O)(=O)c2ccccc2)cc1 (centres undefined)	none
CCn1cc(C=C2C(=O)c3ccccc3C2=O)c2ccccc21	none
Cc1cc(C(=O)N2CCN(Cc3ccccc3)CC2)on1	none
O=C(NCCSc1ccccc1)c1cncc(Br)c1	none
COCCN(C(=S)Nc1cc(C)cc(C)c1)C(C)c1cccnc1 (centres undefined)	none
Cc1nc(SCC(=O)Nc2c(C)nn(C)c2C)c2cnn(-c3ccccc3)c2n1	STAT3 inh-1 44 | STAT3 inh-2 inactive | NFkB inh STAT3ct inactive | STAT1 inh 2 inactive
Cc1cc(/C=C2\Cc3ccccc3C2=O)c(C)n1-c1ccccc1	STAT3 inh-1 70.6 | STAT3 inh-2 inactive | NFkB inh STAT3ct inactive | STAT1 inh 2 inactive
COCCN(CCOC)C(=O)c1cc2sc3ccccc3c2s1	none
COc1ccc(-c2cn3c(C)c(C(=O)NCCN4CCOCC4)sc3n2)cc1	none
CCOC(=O)N1CCN(C(=O)C2CCCN(Cc3nc(-c4ccc(Cl)cc4)oc3C)C2)CC1 (centres undefined)	STAT3 inh-1 74.4 | STAT3 inh-2 60.1 | NFkB inh STAT3ct 22.7 | STAT1 inh 2 inactive
O=C(CSc1nnc(NC(=O)c2ccc3c(c2)OCO3)s1)NCc1ccco1	STAT3 inh-1 53 | STAT3 inh-2 inactive | NFkB inh STAT3ct inactive | STAT1 inh 2 inactive
O=C(CCS(=O)(=O)c1ccccc1)NCCS(=O)(=O)c1ccccc1	none
Cc1ccc(Cl)cc1N1CCN(C(=O)CSc2nnc3n2C(C)(C)Cc2ccccc2-3)CC1	STAT3 inh-1 81.2 | STAT3 inh-2 72.3 | NFkB inh STAT3ct 15.4 | STAT1 inh 2 16.9
COc1ccc(/C=N/N(C(C)=O)c2nc(-c3ccc(C)cc3)cs2)cc1	none
CCOc1ccc(C(=O)/C=C/Nc2ccc(S(=O)(=O)Nc3onc(C)c3C)cc2)cc1	none
CCOC(=O)c1sc(NC(=O)c2cc3ccccc3o2)nc1C	STAT3 inh-1 46.7, STAT1 act 141.7 | STAT3 inh-2 inactive | NFkB inh STAT3ct inactive | STAT1 inh 2 inactive
CNC(=O)c1cc2c(s1)CCCCCC2	none
COc1ccc(C(=O)Nc2ccc(S(=O)(=O)N3CCc4ccccc43)cc2)cc1	STAT3 inh-1 51.3 | STAT3 inh-2 inactive | NFkB inh STAT3ct 13.2 | STAT1 inh 2 inactive
COc1cc(-c2nc3ccccn3c2/N=C/c2cc(OC)c(O)cc2Cl)ccc1O	none
Cc1ccc(S(=O)(=O)C(C)C(=O)c2ccc3c(c2)OCCO3)cc1 (centres undefined)	none
O=C(C1CCC(CNc2nc(=S)[nH]c3ccccc23)CC1)N1CCN(c2ccccn2)CC1 (centres undefined)	STAT3 inh-1 50.4 | STAT3 inh-2 52.5 | NFkB inh STAT3ct inactive | STAT1 inh 2 34.7
CCCCc1ccc(/C=C(\C#N)C(N)=S)s1	STAT3 inh-1 44 | STAT3 inh-2 inactive | NFkB inh STAT3ct inactive | STAT1 inh 2 17
CCOc1cccc2cc(-c3cn4cc(C)ccc4n3)c(=O)oc12	STAT3 inh-1 69.1, STAT1 act 141.4, NF-kB neuron act 3.46 | STAT3 inh-2 inactive | NFkB inh STAT3ct inactive | STAT1 inh 2 inactive
CNc1nc2cc([N+](=O)[O-])c([N+](=O)[O-])cc2nc1NC	STAT3 inh-1 72 | STAT3 inh-2 65 | NFkB inh STAT3ct 28 | STAT1 inh 2 20
Nc1nc(Nc2ccccc2)nc2ccccc12	STAT3 inh-1 57.2, NF-kB neuron act 5.46, APP 5'UTR act 154.9 | STAT3 inh-2 inactive | NFkB inh STAT3ct inactive | STAT1 inh 2 inactive
O=C(C1CCCCC1)N1CCc2ccccc21	none
COc1ccc(CCNc2ccc(N3C(=O)CC(C)C3=O)cc2[N+](=O)[O-])cc1OC (centres undefined)	STAT3 inh-1 69.7 | STAT3 inh-2 58.0 | NFkB inh STAT3ct 17.1 | STAT1 inh 2 inactive
O=C(Nc1cccc(O)c1)c1noc2c1CCc1ccccc1-2	STAT3 inh-1 83.4, NF-kB neuron act 6.11, APP 5'UTR act 195.0 | STAT3 inh-2 59.9 | NFkB inh STAT3ct inactive | STAT1 inh 2 inactive
COC(=O)c1sc(S(=O)(=O)Nc2ccc(C)cc2)c(C(=O)OC)c1C	none
CCn1c(=O)n(-c2ccc(Cl)cc2)c(=O)c2c3c(sc21)COC(C)(C)C3	none
CCCc1ccc(OCc2nc(-c3ccc(NC(=O)c4cccs4)cc3)no2)cc1	none
CC(C)(C)c1ccc(S(=O)(=O)NCC(=O)Nc2ccc(-c3nc4ccccc4s3)cc2)cc1	none
COc1ccc(-c2nsc3c(N4CCCCC4)ncnc23)cc1	STAT3 inh-1 101.9 | STAT3 inh-2 75.5 | NFkB inh STAT3ct 59.7 | STAT1 inh 2 inactive
